Experimental data published in ChEMBL document CHEMBL4732138, “Evaluation of the Structure-Activity Relationship of Microtubule-Targeting 1,2,4-Triazolo[1,5-a]pyrimidines Identifies New Candidates for Neurodegenerative Tauopathies” (J Med Chem, 2021).
Activity calls are given as the source filed them. The calls are words filed in the database; no cut-off is given here.

Experiments:
Tubulin (Homo sapiens) [1] = molecular target: T1, Tubulin (Homo sapiens) (UniProt P68371+Q9H4B7+P0DPH7+P68366+Q13509+Q71U36+P04350+Q3ZCM7+P07437+P68363+Q9BQE3+Q6PEY2+Q13885+Q9BVA1+Q9BUF5); test: Stabilization of microtubules in human QBI293 cells assessed as fold change in alpha tubulin levels at 1 uM after 4 hrs by ELISA relative to DMSO; format: cell-based
Method in brief: (§1)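 QBI293 cells were grown in DMEM with 10% FBS, 2 mM L-glutamine and penicillin/streptomycin, then plated at 6 × 10^5 cells/well and left overnight. Medium was replaced with fresh medium holding vehicle (DMSO) or compound, and cells were incubated 4 h. Whole-cell extract supernatants were protein-normalized by BCA assay. AcTub and α-tubulin were quantified by ELISA against standard curves. Values are fold-change over DMSO, analysed by one-way ANOVA.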

Tubulin (Homo sapiens) [2] = molecular target: T1, Tubulin (Homo sapiens); test: Stabilization of microtubules in human QBI293 cells assessed as fold change in acetylated tubulin levels at 10 uM after 4 hrs by ELISA relative to cevipabulin; format: cell-based
Tubulin (Homo sapiens) [3] = molecular target: T1, Tubulin (Homo sapiens); test: Stabilization of microtubules in human QBI293 cells assessed as fold change in acetylated tubulin levels at 1 uM after 4 hrs by ELISA relative to cevipabulin; format: cell-based
Tubulin (Homo sapiens) [4] = molecular target: T1, Tubulin (Homo sapiens); test: Stabilization of microtubules in human QBI293 cells assessed as fold change in acetylated tubulin levels at 10 uM after 4 hrs by ELISA relative to DMSO; format: cell-based; method in brief: as §1
Tubulin (Homo sapiens) [5] = molecular target: T1, Tubulin (Homo sapiens); test: Stabilization of microtubules in human QBI293 cells assessed as increase in acetylated tubulin levels after 4 hrs by ELISA; format: cell-based
Method in brief: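 QBI293 cells are grown in DMEM with 10% FBS, 2 mM L-glutamine and penicillin/streptomycin, plated at 6 × 10^5 cells/well and incubated overnight. […] Acetyl- and total α-tubulin in whole-cell extract supernatants are measured by ELISA against standard curves, with protein by BCA. Values are fold-change over DMSO; AcTub is also given relative to 100 nM cevipabulin positive control. Significance is by one-way ANOVA.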

[6] = n-octanol-water distribution coefficient, log D of the compound at pH 7.4 by shake flask method; format: physicochemical; conditions: n-octanol/water, read-out: logD
Method in brief: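 Distribution coefficient between n-octanol and water at pH 7.4, measured by shake-flask method.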

[7] = Ratio of drug concentration in brain to plasma in CD-1 mouse at 5 mg/kg, ip administered as single cassette dosing and measured after 1 hr; format: ADME, organism-based; conditions: read-out: BPR
Method in brief: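 Groups of three female CD-1 mice (2–3 months old) received one i.p. dose of 5 mg/kg in DMSO and were euthanized 1 h later. Brain hemispheres were sonicated in 10 mM ammonium acetate, pH 5.7 (50% w/v). Plasma came from blood collected in 0.5 M EDTA, spun 10 min at 4,500 × g, 4 °C. B/P is the ratio of brain to plasma compound concentration.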

Tubulin (Homo sapiens) [8] = molecular target: T1, Tubulin (Homo sapiens); test: Stabilization of microtubules in human QBI293 cells assessed as fold change in alpha tubulin levels at 10 uM after 4 hrs by ELISA relative to DMSO; format: cell-based; method in brief: as §1
Tubulin (Homo sapiens) [9] = molecular target: T1, Tubulin (Homo sapiens); test: Stabilization of microtubules in human QBI293 cells assessed as fold change in acetylated tubulin levels at 1 uM after 4 hrs by ELISA relative to DMSO; format: cell-based; method in brief: as §1
Primary cortical neuron [10] = test: Stabilization of microtubules in CD-1 mouse primary cortical neurons assessed as prevention of microtubule collapse by causing increase in acetyl tubulin levels at 10 uM incubated for 8 hrs in presence of phosphatase inhibitor OA by ELISA; format: tissue-based
Method in brief: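 Mouse cortical neurons are plated at 6 × 10^5 cells/well and grown 10 days. […] Acetyl-tubulin in homogenates is measured by ELISA.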

[11] = Ratio of drug concentration in brain to plasma in CD-1 mouse at 2.5 mg/kg, ip administered as single cassette dosing and measured after 1 hr; format: ADME, organism-based; conditions: read-out: BPR
Method in brief: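 Groups of three female CD-1 mice, 2–3 months old, cassette-dosed i.p. with 2–3 compounds at the same time, each at 2.5 mg/kg in DMSO. Euthanised 1 h after dosing. Brain hemispheres homogenised in 10 mM ammonium acetate pH 5.7 (50% w/v). Plasma from blood collected in EDTA and centrifuged 4,500 × g, 10 min, 4 °C. Compound levels measured in both; brain/plasma ratio reported.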

Primary cortical neuron [12] = test: Stabilization of microtubules in Spargue-Dawley rat primary cortical neurons assessed as prevention of microtubule collapse by causing increase in acetyl tubulin levels at 1 uM incubated for 8 hrs in presence of phosphatase inhibitor OA by fluorescence microscopy analysis; format: tissue-based
Method in brief: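 Rat cortical neurons are grown 10 days on coverslips. They are treated 8 h with or without 15 nM okadaic acid, with or without test compound at 1 µM. Axonal acetyl-tubulin is then assessed by immunostaining.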

[13] = Half life in CD-1 mouse plasma at 5 mg/kg, ip administered as single cassette dosing and measured upto 16 hrs; format: ADME, organism-based
Method in brief: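 CD-1 mice, female, 2–3 months old, three per group, given a single i.p. dose of 5 mg/kg dissolved in DMSO. Brain and plasma sampled over 16 h. Plasma is from blood collected in 0.5 M EDTA and spun 10 min at 4,500 × g, 4 °C. Brain hemispheres are sonicated in 10 mM ammonium acetate pH 5.7 (50% w/v). Compound levels are measured in plasma and brain homogenates.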

| SMILES | fold change (FC) (Tubulin (Homo sapiens) [1]) | fold change (FC) (Tubulin (Homo sapiens) [2]) | fold change (FC) (Tubulin (Homo sapiens) [3]) | fold change (FC) (Tubulin (Homo sapiens) [4]) | Activity (Tubulin (Homo sapiens) [5]) | logD [6] | Kp at 1 h [7] | fold change (FC) (Tubulin (Homo sapiens) [8]) | fold change (FC) (Tubulin (Homo sapiens) [9]) | Activity (Primary cortical neuron [10]) | Kp at 1 h [11] | Activity (Primary cortical neuron [12]) | half-life [13] |
| --- | --- | --- | --- | --- | --- | --- | --- | --- | --- | --- | --- | --- | --- |
| Fc1cc(F)c(-c2c(Cl)nc3ncnn3c2N2CCCCCC2)c(F)c1 | 0.99 | 0.74 | 0.45 | 6.87 | Dose-dependent effect | 3.38 | 1.4 | 0.99 | 4.16 |  |  |  |  |
| C[C@@H](Nc1c(-c2c(F)cc(C#N)cc2F)c(Cl)nc2ncnn12)C(C)(C)C |  |  |  |  |  | 2.35 |  |  |  | Active | 0.7 | Active | 1.8 h |
| CC(C)[C@@H](C)Nc1c(-c2c(F)cc(F)cc2F)c(Cl)nc2ncnn12 |  |  |  |  | Dose-dependent effect | 3.51 | 2.7 |  |  |  |  | Active | 1.1 h |
